Measured values from ChEMBL document CHEMBL1151207, “Enniatins of Fusarium sp. strain F31 and their inhibition of Botrytis cinerea spore germination” (2004).
In brackets after ≈: the same amount, converted by molar mass.

What was measured:
Botrytis cinerea [1] = experiment: Antifungal activity against Botrytis cinerea 98G1 spore germination after 24 hrs at 20 degC in darkness by microtiter plate method; assay type: functional; conditions: 98G1, 24 h
In short: (§1)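 B. cinerea 98G1 conidia (tomato leaf agar, near-UV induced sporulation, mesh-filtered) suspended at 10⁶ spores/mL in liquid Hagem, 100 μL per well over dried isolated enniatins or commercial enniatin mixture at 10, 25, 50, 75, 100 μg/mL. A620 read at inoculation and after 24 h at 20 ± 1 °C in darkness, plus stereomicroscope 4-rank scale; duplicate wells.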

Botrytis cinerea [2] = experiment: Antifungal activity against Botrytis cinerea 98G1 assessed as drug level required for detectable inhibition of fungal growth after 24 hrs at 20 degC in darkness by microtiter plate method; assay type: functional; in short: as §1

Row | MIC (Botrytis cinerea [1]) [µg/mL] | Compound | Activity (Botrytis cinerea [2]) [µg/mL]
1 | > 100 | CC(C)[C@H]1C(=O)O[C@H](C(C)C)C(=O)N(C)[C@@H](C)C(=O)O[C@H](C(C)C)C(=O)N(C)[C@@H](C(C)C)C(=O)O[C@H](C(C)C)C(=O)N1C [ENNIATIN J1] | >100
2 | > 100 | CC(C)C[C@H]1C(=O)O[C@H](C(C)C)C(=O)N(C)[C@@H](C(C)C)C(=O)O[C@H](C(C)C)C(=O)N(C)[C@@H](C(C)C)C(=O)O[C@H](C(C)C)C(=O)N1C [ENNIATIN B4] | 50
3 | > 100 | CC(C)[C@@H]1NC(=O)[C@@H](C(C)C)OC(=O)[C@H](C(C)C)N(C)C(=O)[C@@H](C(C)C)OC(=O)[C@H](C(C)C)N(C)C(=O)[C@@H](C(C)C)OC1=O [ENNIATIN B2] | >100
4 | > 100 | CC[C@H]1C(=O)O[C@H](C(C)C)C(=O)N(C)[C@@H](C(C)C)C(=O)O[C@H](C(C)C)C(=O)N(C)[C@@H](C(C)C)C(=O)O[C@H](C(C)C)C(=O)N1C [ENNIATIN K1] | 100

Row | Compound | MIC (Botrytis cinerea [1]) [µg/mL] | Activity (Botrytis cinerea [2]) [µg/mL]
5 | CC[C@H](C)[C@H]1C(=O)O[C@H](C(C)C)C(=O)N(C)[C@@H](C(C)C)C(=O)O[C@H](C(C)C)C(=O)N(C)[C@@H](C(C)C)C(=O)O[C@H](C(C)C)C(=O)N1C [ENNIATIN B1] | 75 (≈ 115 µM) | 25
6 | CC(C)[C@H]1C(=O)O[C@H](C(C)C)C(=O)N(C)[C@@H](C(C)C)C(=O)O[C@H](C(C)C)C(=O)N(C)[C@@H](C(C)C)C(=O)O[C@H](C(C)C)C(=O)N1C [ENNIATIN B] | > 100 | 100
